# Experimental data from ChEMBL document CHEMBL4229488, “Secondary carbamate linker can facilitate the sustained release of dopamine from brain-targeted prodrug” (Bioorg Med Chem Lett, 2018).
# Experiments:
# [1] = Stability in 75% rat plasma assessed as parent compound remaining after 6 hrs by HPLC analysis; assay type: ADME, cell-free; details: read-out: Stability
# Procedure, shortened: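 Incubated at 37 °C in 75% rat plasma, alongside isotonic Tris-HCl buffer (pH 7.4) and 10% rat liver homogenate. The read-out was the percentage of intact parent compound after 6 h, taken as conversion to dopamine.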
# [2] = Stability in 10% rat liver homogenates assessed as parent compound remaining after 6 hrs by HPLC analysis; assay type: ADME, tissue-based; details: for remaining at 6 h: 10% rat liver homogenate, read-out: Stability
# Procedure, shortened: (§1)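 Conversion of the compound was followed at 37 °C in 10% rat liver homogenate. The intact parent was tracked over time up to 6 h, and half-life or the percentage remaining at 6 h was taken from this.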
# [3] = Stability in pH 7.4 isotonic tris buffer assessed as parent compound remaining after 6 hrs by HPLC analysis; assay type: physicochemical; details: read-out: Stability
# Procedure, shortened: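 Chemical hydrolysis was run at 37 °C in isotonic Tris-HCl buffer at pH 7.4. The percentage of intact parent was measured after 6 h.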
# [4] = target: T1, Large neutral amino acids transporter small subunit 1 (Homo sapiens, UniProt Q01650); assay: Drug uptake in human MCF7 cells assessed as LAT1-mediated drug transportation rate at 25 to 50 uM after 10 mins by LC-MS analysis; assay type: ADME, cell-based; details: mcf7, 10 min
# T1 sequence (Q01650 whole entry): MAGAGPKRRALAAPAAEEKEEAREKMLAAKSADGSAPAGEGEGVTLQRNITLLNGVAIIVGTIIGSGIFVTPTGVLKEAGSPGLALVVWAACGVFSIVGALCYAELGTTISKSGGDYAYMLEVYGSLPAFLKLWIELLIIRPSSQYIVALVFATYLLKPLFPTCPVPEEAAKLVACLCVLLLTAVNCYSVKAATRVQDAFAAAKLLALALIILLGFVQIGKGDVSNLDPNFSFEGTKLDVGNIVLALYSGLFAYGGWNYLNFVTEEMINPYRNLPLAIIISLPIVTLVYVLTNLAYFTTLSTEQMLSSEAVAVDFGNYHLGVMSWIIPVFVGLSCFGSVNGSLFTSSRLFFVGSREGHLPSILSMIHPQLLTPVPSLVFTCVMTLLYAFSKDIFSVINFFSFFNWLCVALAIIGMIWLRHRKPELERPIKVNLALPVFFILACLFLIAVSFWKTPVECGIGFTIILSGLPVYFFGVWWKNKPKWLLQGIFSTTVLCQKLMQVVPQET
# [5] = target: T1, Large neutral amino acids transporter small subunit 1; assay: Inhibition of LAT1-mediated [14C]-L-leucine uptake in human MCF7 cells after 5 mins by liquid scintillation counting method; assay type: cell-based
# [6] = Half-life in human in presence of COMT inhibitor entacapone; assay type: ADME, organism-based; details: in vivo
# [7] = Half-life in human in presence of AADC inhibitor carbidopa; assay type: ADME, organism-based; details: in vivo
# [8] = Half life in 10% rat liver homogenate by HPLC method; assay type: ADME, tissue-based; procedure, shortened: as §1
# [9] = target: T1, Large neutral amino acids transporter small subunit 1; assay: Drug uptake in human MCF7 cells assessed as LAT1-mediated drug transportation rate at 3.125 to 100 uM after 10 mins by LC-MS analysis; assay type: ADME, cell-based; details: mcf7, 10 min
SMILES,remaining at 6 h [1] [%],remaining at 6 h [2] [%],remaining at 6 h [3] [%],Vmax [4] [pmol/mg/min],IC50 [5] [µM],inhibition [5],"Stability ([2]; tissue homogenate, 6 h)",half-life [6] [min],half-life [7] [min],half-life [8] [min],Vmax [9] [nmol/mg/min]
Cl.N[C@@H](Cc1ccc(OC(=O)NCCc2ccc(O)c(O)c2)cc1)C(=O)O,40.5 to 60.5,63.2 to 66.5,78.1 to 93.1,< 3,27.7,Dose-dependent effect,–,–,–,–,–
N[C@@H](Cc1ccc(O)c(O)c1)C(=O)O [LEVODOPA],–,–,99.8 to 103,–,100,Dose-dependent effect,Unstable,30 to 90,60,15.5,2.6
Cl.NC(Cc1cccc(C(=O)NCCc2ccc(O)c(O)c2)c1)C(=O)O (stereo not given),57.4 to 62.7,47.7 to 51.9,83.2 to 83.7,< 3,32.4,Dose-dependent effect,–,–,–,–,–
